The structures appear in SMILES notation. In brackets after ≈: the same amount, converted by molar mass.

Results on 16 compounds are retold here after ChEMBL document CHEMBL3763095, “Naphtho[1',2':4,5]imidazo[1,2-a]pyridine-5,6-diones: Synthesis, enzymatic reduction and cytotoxic activity” (Bioorg Med Chem Lett, 2016).

Data set [1] concerns MCF7. As to the kind of experiment: Ratio of LC50 for human MCF7 cells expressing NQO1 in presence of NQO1 inhibitor dicoumarol to LC50 for human A549 cells expressing NQO1 in absence of NQO1 inhibitor dicoumarol. In kind it is functional.
For data set [2], the system named is MCF7. As to the kind of experiment: Cytotoxicity against human MCF7 cells expressing NQO1 assessed as cell viability after 24 hrs by MTT assay. Conditions: MCF7, 24 h, read-out: LC50 (the source's name). In kind it is functional. Summed up: (§1)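 Cells exposed to the quinones for 24 h, then survival read by MTT assay. Viability expressed as percent of solvent-treated control cells. LC50 (concentration causing 50% lethal effect) obtained from logistic dose-response curves.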

Data set [3] can be described thus: Cytotoxicity against NQO1-deficient human HL60 cells assessed as cell viability after 24 hrs by MTT assay. In kind it is cell-based, HL-60. Conditions: read-out: LC50. The method in brief:
as §1
For orientation: Formazan colour is commonly taken as a measure of viable cells.

Data set [4] relates to A549. As to the kind of experiment: Ratio of LC50 for human A549 cells expressing NQO1 in presence of NQO1 inhibitor dicoumarol to LC50 for human A549 cells expressing NQO1 in absence of NQO1 inhibitor dicoumarol. In kind it is functional.
Data set [5] concerns A549. As to the kind of experiment: Cytotoxicity against human A549 cells expressing NQO1 assessed as cell viability after 24 hrs by MTT assay. In kind it is functional. The note with it: A549, 24 h, read-out: LC50 (the source's name). Summed up:
as §1

For the next data set, the system named is Staphylococcus aureus. As to the kind of experiment: Antibacterial activity against Staphylococcus aureus ATCC 25923 after 16 hrs by two-fold microdillution method. In kind it is functional. Conditions: ATCC 25923, 16 h.

For `O=C1C(=O)c2c(nc3ccccn23)-c2ccc([N+](=O)[O-])cc21`, the values for the RatioLC50 in the data set with MCF7 [1] and with A549 [4] were 3.6 and 3.3, respectively. Besides, the CC50 in the data set with MCF7 [2] worked out at 280 nM; in the data set on A549 [5] it was 120 nM. Also, the CC50 at 24 h in data set [3] was > 15000 nM.

The MIC is the least concentration at which growth counts as inhibited. Regarding `O=C1C(=O)c2c(nc3ccc(Br)cn23)-c2ccccc21`, the results for the CC50 in the data set on MCF7 [2] and with A549 [5] were 1390 nM and 3930 nM, respectively. In addition, the MIC in the data set on Staphylococcus aureus worked out at 6.1 µM (≈ 2 µg/mL). Further, in data set [3], the CC50 at 24 h was > 15000 nM.

`O=C1C(=O)c2c(nc3ccc(C(F)(F)F)cn23)-c2ccccc21`: the CC50 in the data set on MCF7 [2] amounted to 3780 nM; in the data set with A549 [5] it was 900 nM. In addition, inhibition of growth against Staphylococcus aureus (MIC) required 6.3 µM (≈ 1.99 µg/mL). For the same compound, the CC50 at 24 h in data set [3] was > 15000 nM.

Consider `O=C1C(=O)c2c(nc3ccc(F)cn23)-c2ccccc21`, for which the values for the CC50 in the data set with MCF7 [2] and in the data set on A549 [5] were 1320 nM and 2030 nM, respectively. The compound further had an MIC against Staphylococcus aureus of 15 µM (≈ 3.99 µg/mL). Further, the CC50 at 24 h in data set [3] was 13000 nM.

As for `O=C1C(=O)c2c(nc3ncccn23)-c2ccccc21`, the results for the CC50 in the data set with MCF7 [2] and with A549 [5] were 800 nM and 1600 nM, respectively. In addition, in the data set on Staphylococcus aureus, the minimum inhibitory concentration (MIC) came to 8 µM (≈ 1.99 µg/mL). In data set [3], the CC50 at 24 h is > 15000 nM.

`O=C1C(=O)c2c(nc3ccc([N+](=O)[O-])cn23)-c2ccccc21`: the values for the CC50 in the data set with MCF7 [2] and in the data set with A549 [5] were 1700 nM and 2300 nM, respectively. Besides, the CC50 at 24 h in data set [3] is > 15000 nM.

On to `O=C1C(=O)c2c(nc3ccccn23)-c2ccccc21`, for which the values for the RatioLC50 in the data set with MCF7 [1] and in the data set with A549 [4] were 2.3 and 3.1, respectively. For the same compound, the CC50 in the data set with MCF7 [2] came out at 510 nM; in the data set on A549 [5] it was 670 nM. This compound also had an MIC against Staphylococcus aureus of 16.1 µM (≈ 4 µg/mL). Moreover, the CC50 at 24 h in data set [3] is > 15000 nM.

Regarding `Cc1ccn2c3c(nc2c1)-c1ccccc1C(=O)C3=O`, the CC50 is 1250 nM in the data set on MCF7 [2] and 1500 nM in the data set with A549 [5]. This compound also displayed a minimal inhibitory concentration (MIC) with Staphylococcus aureus of 15.2 µM (≈ 3.99 µg/mL). Further, the CC50 at 24 h in data set [3] is > 15000 nM.

As to `Cc1cccn2c3c(nc12)-c1ccccc1C(=O)C3=O`, the values for the CC50 in the data set with MCF7 [2] and in the data set with A549 [5] were 1700 nM and 3400 nM, respectively. This compound returned an MIC against Staphylococcus aureus of 15.2 µM (≈ 3.99 µg/mL). The CC50 at 24 h in data set [3] was > 15000 nM.

As for `Cc1ccc2nc3c(n2c1)C(=O)C(=O)c1ccccc1-3`, the results for the CC50 in the data set with MCF7 [2] and in the data set on A549 [5] were 3940 nM and 8340 nM, respectively. For the same compound, the minimal inhibitory concentration (MIC) with Staphylococcus aureus was found to be 15.2 µM (≈ 3.99 µg/mL). In addition, the CC50 at 24 h in data set [3] was > 15000 nM.

Regarding `O=C1C(=O)c2c(nc3ccc4ccccc4n23)-c2ccccc21`, the CC50 in the data set on MCF7 [2] and in the data set on A549 [5] was > 15000 nM each time. In addition, the CC50 at 24 h in data set [3] was > 15000 nM.

For `O=C1C(=O)c2c(nc3ccc(Cl)cn23)-c2ccccc21`, the results for the CC50 in the data set on MCF7 [2] and in the data set on A549 [5] were 3410 nM and 2060 nM, respectively. Further, the MIC against Staphylococcus aureus is 7 µM (≈ 1.98 µg/mL). For the same compound, the CC50 at 24 h in data set [3] worked out at 10000 nM.

With `COc1ccc2nc3c(n2c1)C(=O)C(=O)c1ccccc1-3`, the CC50 in the data set on MCF7 [2] came to 2100 nM; in the data set with A549 [5], 3350 nM. Besides, in the data set on Staphylococcus aureus, the MIC was found to be 14.3 µM (≈ 3.98 µg/mL). Besides, in data set [3], the CC50 at 24 h is > 15000 nM.

As to `CC1(C)S[C@@H]2[C@H](NC(=O)[C@H](N)c3ccc(O)cc3)C(=O)N2[C@H]1C(=O)O` [AMOXICILLIN], in the data set with Staphylococcus aureus, 0.3 µM (≈ 0.11 µg/mL) was the least that counted as inhibitory (MIC).

As for `COc1cccc2c1C(=O)c1c(O)c3c(c(O)c1C2=O)C[C@@](O)(C(=O)CO)C[C@@H]3O[C@H]1C[C@H](N)[C@H](O)[C@H](C)O1` [DOXORUBICIN], the CC50 was determined as 1560 nM in the data set with MCF7 [2] and 1170 nM with A549 [5]. The CC50 at 24 h in data set [3] amounted to 370 nM.

As for `CN[C@@H]1[C@H](O[C@H]2[C@H](O[C@H]3[C@H](O)[C@@H](O)[C@H](N=C(N)N)[C@@H](O)[C@@H]3N=C(N)N)O[C@@H](C)[C@]2(O)C=O)O[C@@H](CO)[C@H](O)[C@H]1O` [STREPTOMYCIN], the minimum inhibitory concentration (MIC) in the data set with Staphylococcus aureus worked out at 5.4 µM (≈ 3.14 µg/mL).
